Converted amounts (≈) assume the structure as drawn. Square brackets hold non-standard residues; d marks the D form. Peptide text beside a SMILES is read from it. Trp(5-Cl) = N[C@@H](Cc1c[nH]c2ccc(Cl)cc12)C(=O)O; dAsn(3R-OH) = NC(=O)[C@H](O)[C@@H](N)C(=O)O; aIle = CC[C@@H](C)[C@H](N)C(=O)O; Orn = NCCC[C@H](N)C(=O)O
Tests used:
Format in all cases: functional
Staphylococcus aureus [1] = test: Antibacterial activity against quinolone-resistant Staphylococcus aureus CCARM 3505 after 24 hrs by broth microdilution method; settings: CCARM 3505, 24 h
Method in brief: (§1)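 Broth microdilution in Mueller−Hinton broth. Strains grown to mid-log phase in the same medium and diluted 1000-fold, then inoculated at 10^5 cells/mL. Compounds dissolved in DMSO (final ≤0.05%) and tested as serial 2-fold dilutions; 0.05% DMSO as vehicle control. Incubated 24 h at 37 °C with growth read as absorbance at 650 nm. MIC taken as the lowest concentration completely inhibiting growth, in triplicate.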

Pseudomonas aeruginosa = test: Antibacterial activity against Pseudomonas aeruginosa KCTC 2004 after 24 hrs by broth microdilution method; settings: KCTC 2004, 24 h
Method in brief: (§2)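 Broth microdilution in Mueller–Hinton broth. Strains grown to mid-log phase and diluted 1000-fold in the same medium. Cells at 10^5/mL, 0.2 mL/well. Test samples prepared in DMSO (final ≤0.05%), with 0.05% DMSO as vehicle control. Serial 2-fold dilutions, 24 h at 37 °C. Growth read as absorbance at 650 nm. MIC is the lowest concentration giving complete growth inhibition, done in triplicate.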

Streptococcus pneumoniae = test: Antibacterial activity against Streptococcus pneumoniae KCTC 5412 after 24 hrs by broth microdilution method; settings: KCTC 5412, 24 h
Method in brief: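 Broth microdilution with cells grown in Todd–Hewitt medium instead of Mueller–Hinton broth. Cells at 10^5/mL, 0.2 mL/well. Test samples prepared in DMSO (final ≤0.05%), with 0.05% DMSO as vehicle control. Serial 2-fold dilutions, 24 h at 37 °C. Growth read as absorbance at 650 nm. MIC is the lowest concentration giving complete growth inhibition, done in triplicate.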

Staphylococcus aureus [2] = test: Antibacterial activity against methicillin-resistant Staphylococcus aureus CCARM 3167 after 24 hrs by broth microdilution method; settings: CCARM 3167, 24 h; method in brief: as §1
Escherichia coli = test: Antibacterial activity against Escherichia coli CCARM 1356 after 24 hrs by broth microdilution method; settings: CCARM 1356, 24 h; method in brief: as §2
Bacillus subtilis = test: Antibacterial activity against Bacillus subtilis KCTC 1021 after 24 hrs by broth microdilution method; settings: KCTC 1021, 24 h; method in brief: as §2
Staphylococcus aureus [3] = test: Antibacterial activity against Staphylococcus aureus RN4220 after 24 hrs by broth microdilution method; settings: RN4220, 24 h; method in brief: as §1
Enterococcus faecalis = test: Antibacterial activity against Enterococcus faecalis KCTC 5191 after 24 hrs by broth microdilution method; settings: KCTC 5191, 24 h; method in brief: as §2

Structure (SMILES) | MIC (Staphylococcus aureus [1]) | MIC (Pseudomonas aeruginosa) | MIC (Streptococcus pneumoniae) | MIC (Staphylococcus aureus [2]) | MIC (Escherichia coli) | MIC (Bacillus subtilis) | MIC (Staphylococcus aureus [3]) | MIC (Enterococcus faecalis)
CC[C@@H](C)[C@@H]1NC(=O)[C@@H](CCC(C)C)NC(=O)[C@@H](C(C)C)NC(=O)[C@H](Cc2c[nH]c3ccc(Cl)cc23)NC(=O)[C@@H]([C@@H](O)C(N)=O)NC(=O)[C@H](CCCN)NC1=O | 8 µg/mL (≈ 9.95 µM) | 128 µg/mL (≈ 159 µM) | 16 µg/mL (≈ 19.9 µM) | 16 µg/mL (≈ 19.9 µM) | 128 µg/mL (≈ 159 µM) | 8 µg/mL (≈ 9.95 µM) | 16 µg/mL (≈ 19.9 µM) | 8 µg/mL (≈ 9.95 µM)
CC[C@@H](C)[C@@H]1NC(=O)[C@@H](CC(C)C)NC(=O)[C@@H](C(C)C)NC(=O)[C@H](Cc2c[nH]c3ccc(Cl)cc23)NC(=O)[C@@H]([C@@H](O)C(N)=O)NC(=O)[C@H](CCCN)NC1=O (cyclo([Orn][dAsn(3R-OH)][Trp(5-Cl)][dV][dL][aIle])) | 16 µg/mL (≈ 20.2 µM) | 128 µg/mL (≈ 162 µM) | 8 µg/mL (≈ 10.1 µM) | 32 µg/mL (≈ 40.5 µM) | 64 µg/mL (≈ 81 µM) | 8 µg/mL (≈ 10.1 µM) | 16 µg/mL (≈ 20.2 µM) | 8 µg/mL (≈ 10.1 µM)
O=C(O)c1cn(C2CC2)c2cc(N3CCNCC3)c(F)cc2c1=O [CIPROFLOXACIN] | 32 µg/mL (≈ 96.6 µM) |  |  | 4 µg/mL (≈ 12.1 µM) | 64 µg/mL (≈ 193 µM) | 0.015 µg/mL (≈ 0.0453 µM) |  | 1 µg/mL (≈ 3.02 µM)

Reference: ChEMBL document CHEMBL4130534, “Genomics-Driven Discovery of Chlorinated Cyclic Hexapeptides Ulleungmycins A and B from a Streptomyces Species” (2017)
